Data set [1] can be described thus: Therapeutic index is the ratio between IC50/EC50 of HIV-I RFII strain in CEM cell line. It is filed as cell-based, CCRF-CEM. The following applies: human, CEM cells infected with HIV-1 RFII strain; read-out: TI. The procedure, abridged:
(§1)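 CEM-SS cells in RPMI 1640 with 10% heat-inactivated FCS, infected at ~0.12 TCID50/cell for 4 h at 37 °C, washed, and seeded at 10^4 cells/mL. Drug dilutions from DMSO went up to 100 µg/mL, in triplicate on infected wells and duplicate on uninfected wells. MTT viability was measured after 6 days.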

The nature of data set [2]: Therapeutic index is the ratio between IC50/EC50 of HIV-I H112-2 strain in MT2 cell line. It is filed as cell-based. The following applies: human, MT2 cells infected with HIV-1 H112-2 strain; read-out: TI. In a few lines:
(§2)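 MT-2 cells in RPMI 1640 with 10% heat-inactivated FCS and 25 mM HEPES, infected at MOI ~0.03 TCID50/cell for 4 h at 37 °C, then washed. Seeded at 10^4 cells/mL. Compounds were diluted from DMSO to a top concentration of 100 µg/mL (≤0.25% DMSO), in triplicate with infected cells and duplicate with uninfected cells. MTT viability was read at day 7. EC50 protects against virus-induced killing; IC50 is cytotoxicity.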

The subject of data set [3] is MT2. Briefly: Anti-HIV activity against HIV-I A17 strain in MT2 cell line. The following applies: Homo sapiens. It is filed as functional, cell-based. The procedure, abridged:
as §2

The nature of data set [4]: Therapeutic index is the ratio between IC50/EC50 of HIV-I IIIB strain in MT2 cell line. The following applies: human, MT2 cells infected with HIV-1 IIIB strain; read-out: TI. It is filed as cell-based. The procedure, abridged:
as §2

Data set [5] in a line: Therapeutic index is the ratio between IC50/EC50 of HIV-I A17 strain in MT2 cell line. It is filed as cell-based. The following applies: human, MT2 cells infected with HIV-1 A17 strain; read-out: TI. In a few lines:
as §2

Data set [6] relates to MT2. Put plainly: (§3) Anti-HIV activity against HIV-I H112-2 strain in MT2 cell line. It is filed as functional, cell-based. The following applies: Homo sapiens. In a few lines: as §2
The test system of data set [7] is MT2. Put plainly: (§4) Anti-HIV activity against HIV-I G910-6 strain in MT2 cell line. It is filed as functional, cell-based. The following applies: Homo sapiens. In a few lines:
as §2

The nature of data set [8]: Therapeutic index is the ratio between IC50/EC50 of HIV-I G910-6 strain in MT2 cell line. The format is cell-based. The following applies: human, MT2 cells infected with HIV-1 G910-6 strain; read-out: TI. In a few lines:
as §2

Data set [9] concerns MT2. Put plainly: Anti-HIV activity against HIV-I IIIB strain in MT2 cell line. The following applies: Homo sapiens. The format is functional, cell-based. The procedure, abridged: as §2
For another data set, the system named is CCRF-CEM. Put plainly: Anti-HIV activity against HIV-I RFII strain in CEM cell line. The format is functional, cell-based. The following applies: Homo sapiens. The procedure, abridged:
as §1

Data set [10] concerns the target DNA-directed RNA polymerase subunit beta (Escherichia coli K-12) (UniProt P0A8V2). Put plainly: Percent inhibition against RNA polymerase at dose 200 ug/mL. The procedure, abridged: (§5)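 RNA polymerase (0.5 unit) in Tris·HCl with 150 mM KCl, 10 mM MgCl2, 0.1 mM DTT, and BSA. Template was 41 µM native calf thymus DNA, with 80 µM each ATP, CTP and GTP, plus [3H]UTP. Compounds in DMSO were prescreened at 200 µg/mL. […] Percent inhibition = (1 − test/DMSO control) × 100.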

The target of data set [11] is DNA-directed RNA polymerase subunit beta (Escherichia coli K-12, UniProt P0A8V2). Put plainly: Inhibitory activity against RNA polymerase; IA=inactive. The procedure, abridged: as §5
Data set [12] deals with Avian myeloblastosis virus. Put plainly: Percent inhibition against Avian Myeloblastosis Virus Reverse Transcriptase (AMV RT) at dose 200 ug/mL. It is filed as functional.
The target of data set [13] is Nucleic Acid. Put plainly: Inhibitory activity against DNA polymerase beta. The format is nucleic-acid assay. In a few lines: (§6)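 Polymerase α or β (0.5 unit) in Tris·HCl with 5 mM KCl, 10 mM MgCl2, 1.5 mM DTT, BSA, and 12% glycerol. Template was 41 µM activated calf thymus DNA, with 80 µM each dATP, dCTP, dGTP and ATP, plus [3H]TTP. Compound was added in DMSO, duplicate wells, 37 °C. Incorporation was counted by scintillation. IC50 came from 10-point half-log dose–response curves.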

The test system of data set [14] is Nucleic Acid. Briefly: Inhibitory activity against DNA polymerase alpha; IA=inactive. The format is nucleic-acid assay. In a few lines: as §6
Data set [15] concerns Avian myeloblastosis virus. Put plainly: Inhibitory activity against Avian Myeloblastosis Virus Reverse Transcriptase (AMV RT); inactive. The format is functional.
In data set [16] the test system is Avian myeloblastosis virus. Put plainly: Inhibitory activity against Avian Myeloblastosis Virus Reverse Transcriptase (AMV RT); IA=inactive. It is filed as functional.
Data set [17] relates to MT2. The description is as §3. It is filed as functional. The following applies: Homo sapiens. The procedure, abridged:
as §2

Data set [18] concerns MT2. The description is as §4. It is filed as functional. The following applies: Homo sapiens. The procedure, abridged:
as §2

Sequence of DNA-directed RNA polymerase subunit beta (P0A8V2 whole entry): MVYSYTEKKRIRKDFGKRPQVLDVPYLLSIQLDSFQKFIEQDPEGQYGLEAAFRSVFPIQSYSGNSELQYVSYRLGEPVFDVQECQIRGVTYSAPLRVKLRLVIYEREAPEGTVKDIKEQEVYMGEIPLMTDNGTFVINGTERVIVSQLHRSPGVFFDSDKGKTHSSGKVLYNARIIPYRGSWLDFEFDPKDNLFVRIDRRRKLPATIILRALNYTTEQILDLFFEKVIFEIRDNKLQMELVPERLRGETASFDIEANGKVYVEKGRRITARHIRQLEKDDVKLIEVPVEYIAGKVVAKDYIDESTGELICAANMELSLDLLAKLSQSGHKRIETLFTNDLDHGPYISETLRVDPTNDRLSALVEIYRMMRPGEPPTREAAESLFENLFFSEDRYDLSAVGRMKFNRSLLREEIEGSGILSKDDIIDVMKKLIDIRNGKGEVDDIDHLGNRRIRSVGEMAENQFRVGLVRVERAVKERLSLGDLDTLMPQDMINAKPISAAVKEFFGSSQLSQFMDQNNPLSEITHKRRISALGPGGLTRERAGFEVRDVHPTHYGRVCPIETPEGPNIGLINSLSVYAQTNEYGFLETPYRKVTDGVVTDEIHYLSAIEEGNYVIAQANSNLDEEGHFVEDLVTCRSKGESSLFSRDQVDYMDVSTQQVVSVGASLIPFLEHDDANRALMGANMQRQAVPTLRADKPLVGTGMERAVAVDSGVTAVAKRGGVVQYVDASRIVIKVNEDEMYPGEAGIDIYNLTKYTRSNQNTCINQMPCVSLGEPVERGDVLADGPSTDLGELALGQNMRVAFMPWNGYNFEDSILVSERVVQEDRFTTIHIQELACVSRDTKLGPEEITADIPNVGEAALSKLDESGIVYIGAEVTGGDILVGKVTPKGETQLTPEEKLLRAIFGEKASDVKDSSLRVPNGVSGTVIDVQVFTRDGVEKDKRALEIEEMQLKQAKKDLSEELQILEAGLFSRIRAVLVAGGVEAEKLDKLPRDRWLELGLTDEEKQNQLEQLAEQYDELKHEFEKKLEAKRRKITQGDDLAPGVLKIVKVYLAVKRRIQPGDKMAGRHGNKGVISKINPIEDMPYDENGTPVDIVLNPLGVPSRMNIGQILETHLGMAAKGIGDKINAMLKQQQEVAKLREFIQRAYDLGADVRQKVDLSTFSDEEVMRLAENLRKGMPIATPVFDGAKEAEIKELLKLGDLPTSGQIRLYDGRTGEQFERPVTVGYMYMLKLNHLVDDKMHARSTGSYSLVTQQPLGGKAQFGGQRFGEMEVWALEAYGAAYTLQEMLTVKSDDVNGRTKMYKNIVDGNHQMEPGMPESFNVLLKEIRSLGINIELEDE
Sequence of DNA-directed RNA polymerase subunit beta (Escherichia coli K-12) (P0A8V2 whole entry, looked up): as the sequence (P0A8V2 whole entry) above

As to `Nc1ccn([C@H]2CC[C@@H](CO)O2)c(=O)n1` [ZALCITABINE], the selectivity ratio in data set [1] was 250; in data set [2] it was 166; in data set [4] it was 93; in data set [5], 408; in data set [8] it was 213. In addition, the EC50 in the data set on MT2 [3] came out at 331 nM; in the data set with MT2 [6] it was 1560 nM; in the data set with MT2 [7] it was 994 nM; in the data set on MT2 [9] it was 900 nM; in the data set on CCRF-CEM it was 189 nM.

As for `CCCc1cc(=O)oc2c3c(c4c(c12)OC(C)(C)C=C4)O[C@H](C)[C@@H](C)[C@@H]3O` [CALANOLIDE A], the inhibition in data set [10] came out at 16%. In addition, the IC50 entry in [11] was “Not Active”; on Nucleic Acid [13], 205000 nM; with Nucleic Acid [14], “Not Active”; in data set [15], “Not Active”. The same compound gave an inhibition at 200 µg/mL in data set [12] of 20.6%. For the same compound, the EC50 was 427 nM in the data set on MT2 [3]; 107 nM in the data set with MT2 [6]; 27 nM with MT2 [7]; 53 nM with MT2 [9]; 267 nM in the data set with CCRF-CEM.

`CCCc1cc(=O)oc2c3c(c4c(c12)OC(C)(C)C=C4)O[C@@H](C)C(C)[C@@H]3O` (mixture of isomers): the IC50 entry in data set [16] is “Not Active”; in [11], “Not Active”; against Nucleic Acid [13], 279000 nM; with Nucleic Acid [14], “Not Active”. In [10], this compound gave an inhibition of 27.8%. In data set [12], this compound displayed an inhibition at 200 µg/mL of 13.3%. In addition, the EC50 with MT2 [3] is 297 nM; with MT2 [6] it was 135 nM; with MT2 [7], 108 nM; with MT2 [9] it was 108 nM; with CCRF-CEM it was 486 nM.

For `CCCc1cc(=O)oc2c3c(c4c(c12)OC(C)(C)C=C4)O[C@@H](C)[C@H](C)[C@@H]3O` [COSTATOLIDE], the IC25 in the data set on MT2 [17] was found to be 4050 nM; in the data set with MT2 [18], 3970 nM. The IC50 entry was “Not Active” in [16], “Not Active” in [11], 214000 nM on Nucleic Acid [13] and “Not Active” in the data set on Nucleic Acid [14]. Further, the inhibition in data set [10] came out at 12.1%. This compound also came in with an inhibition at 200 µg/mL in data set [12] of 16.8%.

Take `Cc1cn([C@H]2C[C@H](N=[N+]=[N-])[C@@H](CO)O2)c(=O)[nH]c1=O` [ZIDOVUDINE]: the selectivity ratio came out at 13100 in data set [1], 3240 in data set [2], 1780 in [4] and 5960 in data set [5]. Moreover, the EC50 with MT2 [3] stood at 14 nM; with MT2 [6], 37 nM; in the data set with MT2 [9], 29 nM; in the data set on CCRF-CEM, 23 nM.

Values taken from ChEMBL document CHEMBL1129527, “Synthesis, chromatographic resolution, and anti-human immunodeficiency virus activity of (+/-)-calanolide A and its enantiomers” (J Med Chem, 1996).
